Reference: ChEMBL document CHEMBL1124368 (J Med Chem, 1989)

Experiments:
[1] = biological target: T1, Dihydrofolate reductase (Rattus norvegicus, UniProt Q920D2); assay: In vitro inhibitory concentration against rat liver dihydrofolate reductase(DHFR); settings: read-out: I50
T1 sequence (Q920D2 whole entry): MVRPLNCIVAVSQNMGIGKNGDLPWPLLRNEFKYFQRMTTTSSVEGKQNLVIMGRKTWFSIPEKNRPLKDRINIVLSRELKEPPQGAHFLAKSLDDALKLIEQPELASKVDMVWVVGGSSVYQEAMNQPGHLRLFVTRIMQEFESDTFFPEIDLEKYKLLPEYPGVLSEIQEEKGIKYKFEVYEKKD
Summary of the method: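 Partially purified rat liver DHFR, prepared by the Bertino and Fischer method, assayed spectrophotometrically at 340 nm. I50 is the final inhibitor concentration that cuts the reaction rate to 50% of the uninhibited rate. […] Inhibitors were dissolved in 0.1 M HCl or 95% ethanol.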

[2] = test system: Mus musculus; assay: Mean of weight gain from day 0 to day 24 at a dose of 6.25 mg/kg/day; assay type: functional; design: unit not given here
Summary of the method: (§1)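 M5076 reticulum cell sarcoma: 10⁶ cells implanted im into the left leg of female BDF₁ mice (groups of five) on day 0. Drug in 10–20% DMSO in arachis oil was given ip daily on days 1–17. Weight change is the mean weight gain from day 0 to day 24.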

[3] = test system: Mus musculus; assay: Tumor volume in 24 days after tumor implantation at a dose of 6.25 mg/kg/day; assay type: functional
Summary of the method: (§2)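 10⁶ M5076 reticulum cell sarcoma cells were injected im into the left leg of female BDF₁ mice, five per group, on day 0. Compound in 10–20% DMSO/arachis oil was dosed ip daily on days 1–17. Tumor volumes (mm³) were recorded on days 12, 16, 20 and 24 after implantation, with NM marking a tumor that could not be measured.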

[4] = test system: Mus musculus; assay: Tumor volume in 24 days after tumor implantation at a dose of 3.125 mg/kg/day; assay type: functional; summary of the method: as §2
[5] = test system: Mus musculus; assay: Ratio of tumor volume of test(T) animals compared to control(C) animals x 100 T/C(%)] at a dose of 3.125 mg/kg/day; assay type: functional
Summary of the method: (§3)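 M5076 reticulum cell sarcoma: 10⁶ cells implanted im into the left leg of female BDF₁ mice (groups of five) on day 0. Treatment was ip, daily on days 1–17, in 10–20% DMSO in arachis oil. T/C% is treated tumor volume over control tumor volume × 100.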

[6] = test system: Mus musculus; assay: Ratio of tumor volume of test(T) animals compared to control(C) animals x 100 T/C(%)] at a dose of 6.25 mg/kg/day; assay type: functional; summary of the method: as §3
[7] = test system: Mus musculus; assay: (§4) Mean of weight gain from day 0 to day 24 at a dose of 3.125 mg/kg/day of compound; assay type: functional; design: unit not given here; summary of the method: as §1
[8] = test system: Mus musculus; assay: Mean of weight gain from day 0 to day 24 at a dose of 25 mg/kg/day of compound; assay type: functional; design: unit not given here; summary of the method: as §1
[9] = test system: Mus musculus; assay: Tumor volume in 24 days after tumor implantation at a dose of 25 mg/kg/day of compound; assay type: functional; summary of the method: as §2
[10] = test system: Mus musculus; assay: Mean of weight gain from day 0 to day 24 at a dose of 12.5 mg/kg/day of compound; assay type: functional; design: unit not given here; summary of the method: as §1
[11] = test system: Mus musculus; assay: Tumor volume in 20 days after tumor implantation at a dose of 6.25 mg/kg/day of compound; assay type: functional; summary of the method: as §2
[12] = test system: Mus musculus; assay: Ratio of tumor volume of test(T) animals compared to control(C) animals x 100 T/C(%)] at a dose of 25 mg/kg/day; assay type: functional; summary of the method: as §3
[13] = test system: Mus musculus; assay: Tumor volume in 20 days after tumor implantation at a dose of 3.125 mg/kg/day; assay type: functional; summary of the method: as §2
[14] = test system: Mus musculus; assay: Tumor volume in 24 days after tumor implantation at a dose of 12.5 mg/kg/day; assay type: functional; summary of the method: as §2
[15] = test system: Mus musculus; assay: Ratio of tumor volume of test(T) animals compared to control(C) animals x 100 T/C(%)] at a dose of 12.50 mg/kg/day; assay type: functional; summary of the method: as §3
[16] = test system: Mus musculus; assay: Tumor volume in 16 days after tumor implantation at a dose of 50 mg/kg/day of compound; NM=Tumor not measurable; assay type: functional, organism-based; summary of the method: as §2
[17] = test system: Mus musculus; assay: Number of survivors versus treated on day 24 at a dose of 6.25 mg/kg/day of compound; Tumor not measurable; assay type: functional, organism-based
[18] = test system: Mus musculus; assay: Number of survivors versus treated on day 24 at a dose of 12.5 mg/kg/day of compound; Tumor not measurable; assay type: functional, organism-based
[19] = test system: Mus musculus; assay: Tumor volume in 16 days after tumor implantation at a dose of 3.125 mg/kg/day of compound; assay type: functional; summary of the method: as §2
[20] = test system: Mus musculus; assay: as §4; assay type: functional; summary of the method: as §1

CCc1nc(N)nc(N)c1-c1ccc(N(C)Cc2ccccc2)c(N)c1
IC50 [1]: 0.1 µM

CCc1nc(N)nc(N)c1-c1ccc(N2CCOCC2)c([N+](=O)[O-])c1
IC50 [1]: 8 µM

CCc1nc(N)nc(N)c1-c1ccc(NCc2ccc(OC)c(OC)c2)c([N+](=O)[O-])c1
Weight change [2]: 0.9
Tumor volume [3]: 324 mm**3
Tumor volume [4]: 371 mm**3
Antitumor activity [5]: 10%
Antitumor activity [6]: 9%
Weight change [7]: 1

CCc1nc(N)nc(N)c1-c1ccc([N+](=O)[O-])c(NCc2ccccc2)c1
IC50 [1]: 9.2 µM

CCc1nc(N)nc(N)c1-c1ccc([N+](=O)[O-])c(N(C)Cc2ccccc2)c1
IC50 [1]: 0.44 µM

CCc1nc(N)nc(N)c1-c1ccc(N2CCN(C)CC2)c(N)c1
IC50 [1]: > 25 µM

CCc1nc(N)nc(N)c1-c1ccc(NC)c([N+](=O)[O-])c1
Weight change [8]: 2.1
Weight change [2]: 3.3
Tumor volume [3]: 805 mm**3
Tumor volume [9]: 220 mm**3
Weight change [10]: 2.1
Tumor volume [4]: 1407 mm**3
Tumor volume [11]: 640 mm**3
Antitumor activity [12]: 10%
Tumor volume [13]: 822 mm**3
Antitumor activity [5]: 61%
Tumor volume [14]: 462 mm**3
Antitumor activity [15]: 20%
Tumor volume [16]: Not measurable
Antitumor activity [6]: 35%
Weight change [7]: 4.3

CCc1nc(N)nc(N)c1-c1ccc(N2CCCC2)c(N)c1
IC50 [1]: > 25 µM

CCc1nc(N)nc(N)c1-c1ccc(N(CC)Cc2ccccc2)c([N+](=O)[O-])c1
Weight change [8]: 0.8
Weight change [2]: 1.6
Tumor volume [3]: 854 mm**3
Weight change [10]: 1.1
Survivors [17]: Not measurable
Tumor volume [4]: 1375 mm**3
Tumor volume [11]: 492 mm**3
Antitumor activity [12]: <8%
Tumor volume [13]: 698 mm**3
Antitumor activity [5]: 50%
Tumor volume [14]: 316 mm**3
Antitumor activity [15]: 12%
Survivors [18]: Not measurable
Antitumor activity [6]: 31%
Weight change [7]: 2.3

CCc1nc(N)nc(N)c1-c1ccc(NCc2ccc(OC)cc2)c([N+](=O)[O-])c1
Weight change [8]: 0.2
Weight change [2]: 3.6
Tumor volume [3]: 875 mm**3
Tumor volume [19]: 306 mm**3
Weight change [10]: 2.3
Tumor volume [4]: 1482 mm**3
Tumor volume [11]: 416 mm**3
Antitumor activity [12]: <8%
Tumor volume [13]: 831 mm**3
IC50 [1]: 0.02 µM
Antitumor activity [5]: 50%
Tumor volume [14]: 636 mm**3
Antitumor activity [15]: 21%
Antitumor activity [6]: 30%
Weight change [7]: 4.1

CCc1nc(N)nc(N)c1-c1ccc(N2CCNCC2)c([N+](=O)[O-])c1
IC50 [1]: 3.1 µM

CCc1nc(N)nc(N)c1-c1ccc(N(C)C)cc1
IC50 [1]: 6.2 µM

CCc1nc(N)nc(N)c1-c1ccc(NCc2ccc(F)cc2)c([N+](=O)[O-])c1
Weight change [8]: 4.3
Weight change [2]: 2.5
Tumor volume [3]: 448 mm**3
Tumor volume [19]: 337 mm**3
Weight change [10]: 2
Tumor volume [4]: 1555 mm**3
Antitumor activity [12]: <8%
Tumor volume [13]: 539 mm**3
Antitumor activity [5]: 68%
Tumor volume [14]: 386 mm**3
Antitumor activity [15]: 17%
Weight change [20]: 3.8
Antitumor activity [6]: 20%

CCc1nc(N)nc(N)c1-c1ccc(N(C)C)c(N)c1
IC50 [1]: 67 µM

CCc1nc(N)nc(N)c1-c1ccc(N2CCCCC2)c(N)c1
IC50 [1]: > 25 µM

CCc1nc(N)nc(N)c1-c1ccc(NCc2ccc(Cl)cc2)c([N+](=O)[O-])c1
Weight change [2]: 3.3
Tumor volume [3]: 597 mm**3
Weight change [10]: 2.9
Tumor volume [4]: 873 mm**3
Tumor volume [13]: 552 mm**3
Antitumor activity [5]: 29%
Tumor volume [14]: 380 mm**3
Antitumor activity [15]: 13%
Antitumor activity [6]: 20%
Weight change [7]: 3.2

CCc1nc(N)nc(N)c1-c1ccc(N2CCOCC2)c(N)c1
IC50 [1]: > 25 µM

CCc1nc(N)nc(N)c1-c1ccc(NCc2ccc(C(F)(F)F)cc2)c([N+](=O)[O-])c1
Weight change [8]: 6.2
Weight change [2]: 2.3
Tumor volume [3]: 454 mm**3
Tumor volume [19]: 291 mm**3
Weight change [10]: 2
Tumor volume [4]: 948 mm**3
Antitumor activity [12]: <8%
Tumor volume [13]: 627 mm**3
Antitumor activity [5]: 40%
Tumor volume [14]: 265 mm**3
Antitumor activity [15]: 12%
Antitumor activity [6]: 20%
Weight change [7]: 3.4

CCc1nc(N)nc(N)c1-c1ccc(N2CCNCC2)c(N)c1
IC50 [1]: > 25 µM

CCc1nc(N)nc(N)c1-c1ccc(N2CCCC2)c([N+](=O)[O-])c1
IC50 [1]: 1.7 µM

CCc1nc(N)nc(N)c1-c1ccc(N(C)C2CCCCC2)c(N)c1
IC50 [1]: 8.5 µM

CCc1nc(N)nc(N)c1-c1ccc(N2CCN(C)CC2)c([N+](=O)[O-])c1
IC50 [1]: 3.9 µM

CCc1nc(N)nc(N)c1-c1ccc(Cl)c([N+](=O)[O-])c1
IC50 [1]: 0.08 µM

CCc1nc(N)nc(N)c1-c1ccc(NCc2ccccc2)c([N+](=O)[O-])c1
Weight change [8]: 1.7
Weight change [2]: 2.1
Tumor volume [3]: 932 mm**3
Weight change [10]: 1.6
Tumor volume [4]: 1454 mm**3
Tumor volume [11]: 301 mm**3
Antitumor activity [12]: <8%
Tumor volume [13]: 443 mm**3
Antitumor activity [5]: 53%
Tumor volume [14]: 586 mm**3
Antitumor activity [15]: 21%
Antitumor activity [6]: 34%
Weight change [7]: 2.2

CCc1nc(N)nc(N)c1-c1ccc(N(CC)Cc2ccccc2)c(N)c1
IC50 [1]: 4 µM
